Measured values from ChEMBL document CHEMBL4118228, “Chemical space screening around Phe3 in opioid peptides: Modulating µ versus δ agonism by Suzuki-Miyaura cross-couplings” (Bioorg Med Chem Lett, 2018).
Calls of active or inactive are those of the source. The calls are words filed in the database; no cut-off is given here. Non-standard residues stand in square brackets, D forms with d. Residues, ends and D or L forms follow the SMILES beside them. Phe(3-Ph) = N[C@@H](Cc1cccc(-c2ccccc2)c1)C(=O)O; Phe(2-Ph) = N[C@@H](Cc1ccccc1-c1ccccc1)C(=O)O; Bip = N[C@@H](Cc1ccc(-c2ccccc2)cc1)C(=O)O; Dmt = Cc1cc(O)cc(C)c1C[C@H](N)C(=O)O

Tests used:
[1] = molecular target: Delta-type opioid receptor (Mus musculus) (UniProt P32300); assay: Partial agonist activity at delta-opioid receptor in mouse vasa deferens assessed as inhibition of electrically induced contractions; type: functional
Chain of Delta-type opioid receptor (Mus musculus) (P32300 whole entry): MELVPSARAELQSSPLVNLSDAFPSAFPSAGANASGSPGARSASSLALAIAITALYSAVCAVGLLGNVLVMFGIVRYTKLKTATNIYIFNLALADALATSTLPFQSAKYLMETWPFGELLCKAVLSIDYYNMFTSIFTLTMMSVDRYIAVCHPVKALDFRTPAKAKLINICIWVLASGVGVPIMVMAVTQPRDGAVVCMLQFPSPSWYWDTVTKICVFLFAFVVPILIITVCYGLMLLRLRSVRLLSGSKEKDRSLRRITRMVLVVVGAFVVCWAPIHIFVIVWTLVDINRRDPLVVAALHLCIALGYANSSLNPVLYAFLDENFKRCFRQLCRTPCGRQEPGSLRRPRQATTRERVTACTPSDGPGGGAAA

[2] = molecular target: Mu-type opioid receptor (Cavia porcellus, UniProt P97266); assay: Agonist activity at mu-opioid receptor in guinea pig ileum assessed as inhibition of electrically induced contractions; type: functional
Chain of Mu-type opioid receptor (Cavia porcellus, UniProt P97266) (P97266 whole entry): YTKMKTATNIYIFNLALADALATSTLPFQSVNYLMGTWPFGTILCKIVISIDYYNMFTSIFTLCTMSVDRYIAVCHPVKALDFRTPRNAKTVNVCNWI

[3] = molecular target: T1, Delta-type opioid receptor (Mus musculus, UniProt P32300); assay: Displacement of [125I]-Deltorphin 2 from mouse Flag-tagged delta-opioid receptor expressed in HEK293 cell membranes after 60 mins by gamma counting
T1 sequence (P32300 whole entry): as the sequence (P32300 whole entry) above

[4] = molecular target: Mu-type opioid receptor (Mus musculus, UniProt P42866); assay: Displacement of [125I]-DAMGO from mouse Flag-tagged mu-opioid receptor expressed in HEK293 cell membranes after 60 mins by gamma counting
Chain of Mu-type opioid receptor (Mus musculus, UniProt P42866) (P42866 whole entry): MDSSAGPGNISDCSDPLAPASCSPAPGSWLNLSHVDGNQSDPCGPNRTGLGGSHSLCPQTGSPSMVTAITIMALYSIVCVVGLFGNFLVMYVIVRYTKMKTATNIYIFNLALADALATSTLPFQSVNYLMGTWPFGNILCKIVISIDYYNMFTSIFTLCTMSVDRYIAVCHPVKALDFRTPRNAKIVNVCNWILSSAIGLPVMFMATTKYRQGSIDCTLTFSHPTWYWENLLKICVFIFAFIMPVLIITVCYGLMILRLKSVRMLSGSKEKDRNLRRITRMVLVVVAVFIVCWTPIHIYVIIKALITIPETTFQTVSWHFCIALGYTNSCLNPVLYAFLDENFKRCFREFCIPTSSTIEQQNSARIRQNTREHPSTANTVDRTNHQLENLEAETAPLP

[5] = species on record: Mus musculus; assay: Selectivity ratio of IC50 for mouse Flag-tagged delta-opioid receptor to IC50 for mouse Flag-tagged mu-opioid receptor
[6] = molecular target: Delta-type opioid receptor (Rattus norvegicus, UniProt P33533); assay: Agonist activity at rat delta-opioid receptor expressed in HEK293 cells co-expressing Rluc2-EPAC-GFP10 biosenser assessed as inhibition of forskolin-induced cAMP level after 10 mins by fluorescence based assay; type: functional, cell-based
Chain of Delta-type opioid receptor (Rattus norvegicus, UniProt P33533) (P33533 whole entry): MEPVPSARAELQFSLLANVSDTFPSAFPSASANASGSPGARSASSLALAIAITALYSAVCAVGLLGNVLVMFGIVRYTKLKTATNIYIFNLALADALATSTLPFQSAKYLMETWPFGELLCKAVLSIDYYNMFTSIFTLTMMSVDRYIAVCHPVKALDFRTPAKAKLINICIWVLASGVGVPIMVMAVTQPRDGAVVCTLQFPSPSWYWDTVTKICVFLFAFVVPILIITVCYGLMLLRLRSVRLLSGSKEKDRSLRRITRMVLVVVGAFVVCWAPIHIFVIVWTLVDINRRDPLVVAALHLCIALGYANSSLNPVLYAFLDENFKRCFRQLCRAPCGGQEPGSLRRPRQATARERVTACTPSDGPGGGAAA

[7] = molecular target: T1, Delta-type opioid receptor; assay: Agonist activity at delta-opioid receptor in mouse vasa deferens assessed as inhibition of electrically induced contractions; type: functional
[8] = species on record: Rattus norvegicus; assay: Antinociceptive activity in Sprague-Dawley rat model of thermal-induced nociception assessed as increase in latency to tail withdrawal at 1 nmol, it measured at every 10 mins for 1 hr by tail flick assay; type: functional, organism-based
How it was run: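 Compound given intrathecally to rats; tail-flick test measured withdrawal response to a thermal stimulus.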

[9] = molecular target: Mu-type opioid receptor (Rattus norvegicus, UniProt P33535); assay: Agonist activity at rat mu-opioid receptor expressed in HEK293 cells co-expressing Rluc2-EPAC-GFP10 biosenser assessed as inhibition of forskolin-induced cAMP level after 10 mins by fluorescence based assay; type: functional, cell-based
Chain of Mu-type opioid receptor (Rattus norvegicus, UniProt P33535) (P33535 whole entry): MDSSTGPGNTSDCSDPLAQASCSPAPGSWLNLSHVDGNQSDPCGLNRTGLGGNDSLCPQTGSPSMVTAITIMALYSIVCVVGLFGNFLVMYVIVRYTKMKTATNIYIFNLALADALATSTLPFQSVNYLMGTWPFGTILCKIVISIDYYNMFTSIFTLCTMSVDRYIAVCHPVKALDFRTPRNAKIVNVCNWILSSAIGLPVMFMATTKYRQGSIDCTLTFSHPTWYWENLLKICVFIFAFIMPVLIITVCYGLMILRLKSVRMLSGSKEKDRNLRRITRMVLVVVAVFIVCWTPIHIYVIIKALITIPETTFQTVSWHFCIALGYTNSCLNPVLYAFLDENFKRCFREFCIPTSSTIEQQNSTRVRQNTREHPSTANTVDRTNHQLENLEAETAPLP

[10] = species on record: Rattus norvegicus; assay: Potency index, ratio of antinociceptive activity of DAMGO to antinociceptive activity of compound in Sprague-Dawley rat model of thermal-induced nociception by tail flick assay; type: functional
[11] = molecular target: Delta-type opioid receptor (Rattus norvegicus) (UniProt P33533); assay: Partial agonist activity at rat delta-opioid receptor expressed in HEK293 cells co-expressing Rluc2-EPAC-GFP10 biosenser assessed as inhibition of forskolin-induced cAMP level after 10 mins by fluorescence based assay; type: functional, cell-based
Chain of Delta-type opioid receptor (Rattus norvegicus) (P33533 whole entry): as the sequence (P33533 whole entry) above

[12] = molecular target: Mu-type opioid receptor (Cavia porcellus) (UniProt P97266); assay: Potency index, ratio of DAMGO IC50 to compound IC50 for mu-opioid receptor in guinea pig ileum
Chain of Mu-type opioid receptor (Cavia porcellus) (P97266 whole entry): as the sequence (P97266 whole entry) above

[13] = molecular target: Mu-type opioid receptor (Rattus norvegicus) (UniProt P33535); assay: Potency index, ratio of DAMGO EC50 to compound EC50 for rat mu-opioid receptor expressed in HEK293 cells co-expressing Rluc2-EPAC-GFP10 biosenser by cAMP accumulation assay; type: functional, cell-based
Chain of Mu-type opioid receptor (Rattus norvegicus) (P33535 whole entry): as the sequence (P33535 whole entry) above

[14] = molecular target: Mu-type opioid receptor (Cavia porcellus) (UniProt P97266); assay: Antagonist activity at mu-opioid receptor in guinea pig ileum assessed as effect on electrically induced contractions; type: functional

Cc1cc(O)cc(C)c1C[C@H](N)C(=O)N[C@H](CCCNC(=N)N)C(=O)N[C@@H](Cc1cccc(-c2ccccc2)c1)C(=O)NCC(N)=O (H-[Dmt][dR][Phe(3-Ph)]G-NH2)
IC40 [1]: 117 nM
IC50 [2]: 61.7 nM
IC50 [3]: 269 nM
IC50 [4]: 0.85 nM
Ratio IC50 [5]: 316

CC(C)=Cc1ccccc1C[C@H](NC(=O)[C@@H](CCCNC(=N)N)NC(=O)[C@@H](N)Cc1c(C)cc(O)cc1C)C(=O)NCC(N)=O
EC50 [6]: 19.4 nM
IC50 [7]: 0.63 nM
Activity [8]: Active
IC50 [2]: 0.701 nM
EC50 [9]: 0.1 nM
IC50 [3]: 585 nM
IC50 [4]: 0.57 nM
Ratio IC50 [5]: 1030
Ratio [10]: 10

Cc1cc(O)cc(C)c1C[C@H](N)C(=O)N[C@H](C)C(=O)N[C@@H](Cc1ccccc1-c1ccsc1)C(=O)NCC(N)=O
EC50 [6]: 56 nM
IC50 [7]: 2.16 nM
IC50 [2]: 1.27 nM
EC50 [9]: 34.8 nM
IC50 [3]: 687 nM
IC50 [4]: 240 nM
Ratio IC50 [5]: 4
Emax [11]: 70%

Cc1cc(O)cc(C)c1C[C@H](N)C(=O)N[C@H](C)C(=O)N[C@@H](Cc1ccccc1-c1ccccc1)C(=O)NCC(N)=O (H-[Dmt][dA][Phe(2-Ph)]G-NH2)
EC50 [6]: 4.9 nM
IC50 [7]: 2.6 nM
Activity [8]: Active
IC50 [2]: 1.6 nM
EC50 [9]: 0.12 nM
IC50 [3]: 19.8 nM
IC50 [4]: 0.35 nM
Ratio IC50 [5]: 57
Ratio [10]: 10

Cc1cc(O)cc(C)c1C[C@H](N)C(=O)N[C@H](CCCNC(=N)N)C(=O)N[C@@H](Cc1ccccc1-c1ccccc1)C(=O)NCC(N)=O
IC50 [7]: 6.99 nM
IC50 [2]: 3.47 nM
IC50 [3]: 20.3 nM
IC50 [4]: 0.54 nM
Ratio IC50 [5]: 38

Cc1cc(O)cc(C)c1C[C@H](N)C(=O)N[C@H](CCCNC(=N)N)C(=O)N[C@@H](Cc1ccccc1-c1ccsc1)C(=O)NCC(N)=O
EC50 [6]: 49 nM
IC50 [7]: 2.75 nM
IC50 [2]: 1.54 nM
EC50 [9]: 0.04 nM
IC50 [3]: 625 nM
IC50 [4]: 1.45 nM
Ratio IC50 [5]: 431

C=Cc1ccccc1C[C@H](NC(=O)[C@@H](CCCNC(=N)N)NC(=O)[C@@H](N)Cc1c(C)cc(O)cc1C)C(=O)NCC(N)=O
EC50 [6]: 7 nM
Ratio IC50 [12]: 70
IC50 [7]: 0.406 nM
IC50 [2]: 0.389 nM
EC50 [9]: 0.012 nM
IC50 [3]: 18 nM
IC50 [4]: 0.47 nM
Ratio IC50 [5]: 38
Ratio EC50 [13]: 20

Cc1cc(O)cc(C)c1C[C@H](N)C(=O)N[C@H](CCCNC(=N)N)C(=O)N[C@@H](Cc1ccc(-c2ccsc2)cc1)C(=O)NCC(N)=O
IC20 [1]: 3960 nM
IC50 [3]: 309 nM
Ke [14]: 138 nM
IC50 [4]: 5.04 nM
Ratio IC50 [5]: 61

C[C@@H](NC(=O)[C@@H](N)Cc1ccc(O)cc1)C(=O)NCC(=O)N(C)[C@@H](Cc1ccccc1)C(=O)NCCO [DAMGO]
IC50 [2]: 28.3 nM

Cc1cc(O)cc(C)c1C[C@H](N)C(=O)N[C@H](CCCNC(=N)N)C(=O)N[C@@H](Cc1ccc(-c2ccccc2)cc1)C(=O)NCC(N)=O (H-[Dmt][dR][Bip]G-NH2)
IC20 [1]: 3090 nM
IC50 [3]: 42.3 nM
Ke [14]: 114 nM
IC50 [4]: 7.08 nM
Ratio IC50 [5]: 6

CC(C)[C@H](NC(=O)[C@H](CCC(=O)O)NC(=O)[C@H](Cc1ccccc1)NC(=O)[C@@H](C)NC(=O)[C@@H](N)Cc1ccc(O)cc1)C(=O)N[C@H](C(=O)NCC(=O)O)C(C)C [DELTORPHIN]
EC50 [6]: 0.1 nM
IC50 [2]: 854 nM
IC50 [4]: 627 nM

C=Cc1ccccc1C[C@H](NC(=O)[C@@H](C)NC(=O)[C@@H](N)Cc1c(C)cc(O)cc1C)C(=O)NCC(N)=O
EC50 [6]: 5.8 nM
IC50 [7]: 2.81 nM
IC50 [2]: 1.18 nM
EC50 [9]: 0.006 nM
IC50 [3]: 8 nM
IC50 [4]: 0.25 nM
Ratio IC50 [5]: 32

Cc1cc(O)cc(C)c1C[C@H](N)C(=O)N[C@H](CCCNC(=N)N)C(=O)N[C@@H](Cc1cccc(-c2ccsc2)c1)C(=O)NCC(N)=O
IC35 [1]: 52.8 nM
IC50 [2]: 30.4 nM
IC50 [3]: 601 nM
IC50 [4]: 1.03 nM
Ratio IC50 [5]: 583

C=Cc1cccc(C[C@H](NC(=O)[C@@H](CCCNC(=N)N)NC(=O)[C@@H](N)Cc2c(C)cc(O)cc2C)C(=O)NCC(N)=O)c1
IC50 [7]: 9.74 nM
IC50 [2]: 1.43 nM
IC50 [3]: 165 nM
IC50 [4]: 0.46 nM
Ratio IC50 [5]: 359

C=Cc1ccc(C[C@H](NC(=O)[C@@H](CCCNC(=N)N)NC(=O)[C@@H](N)Cc2c(C)cc(O)cc2C)C(=O)NCC(N)=O)cc1
IC50 [7]: 430 nM
IC50 [2]: 24.1 nM
IC50 [3]: 1410 nM
IC50 [4]: 1.82 nM
Ratio IC50 [5]: 777
